Laboratory results: ChEMBL document CHEMBL1125290, “Bis basic substituted diaminobenzobisthiazoles as potential antiarthritic agents” (1992)

Tests used:
Format in all cases: functional
[1] = test system: Rattus norvegicus; assay: Antiinflammatory activity against D-adjuvant arthritis in uninjected rat paw at the dose of 50 mg/kg by oral administration
Procedure, shortened: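 Rat developing adjuvant arthritis screen with oral dosing on a prophylactic protocol. Percent change in body weight versus untreated animals was recorded as a preliminary toxicity sign. Significance was assessed against controls by two-tailed Student's t test, p < 0.05.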

[2] = test system: Rattus norvegicus; assay: Antiinflammatory activity against D-adjuvant arthritis in injected rat paw at the dose of 50 mg/kg by oral administration
[3] = test system: Rattus norvegicus; assay: Antiinflammatory activity against carrageenan induced rat paw edema (CPE), dosed orally
Procedure, shortened: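 Male Sprague–Dawley rats (150 ± 10 g), five per group. Compound or vehicle given orally in 0.5% methylcellulose 1 h before subplantar injection of 0.1 mL 1% carrageenan in saline into the right hind paw. Paw volume measured by mercury displacement before dosing and 3 h after carrageenan; the difference is the edema volume. ANOVA with Dunnett's t test.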

[4] = organism: Rattus norvegicus; assay: Antiinflammatory activity in D-adjuvant induced arthritis in rat measured by the change in body weight; set-up: concentration or dose not given beside the values

SMILES | inhibition in vivo at 50 mg/kg [1] | inhibition in vivo at 50 mg/kg [2] | Inhibition [3] | Activity [4]
CC1CCCC1NCC(=O)Nc1nc2cc3nc(NC(=O)CNC4CCCC4C)sc3cc2s1 (stereo not drawn) | 0% | 0% | 36% | -22%
CCOC(=O)c1c2sc(N)nc2cc2nc(N)sc12 | 0% | 23% | 2% | -14%
CCOC(=O)c1c2sc(NC(=O)CN(CC)CC)nc2c(Cl)c2nc(NC(=O)CN(CC)CC)sc12 | 0% | 0% | 5% | -16%
O=C(CN1CCCCC1CCO)Nc1nc2cc3nc(NC(=O)CN4CCCCC4CCO)sc3cc2s1 (stereo not drawn) | 5% | 4% | 30% | -9%
CCN(CC)CC(=O)Nc1nc2cc3nc(NC(=O)CN(CC)CC)sc3c(Br)c2s1 | 100% | 80% | 0% | -45%
O=C(CNC1CC1)Nc1nc2cc3nc(NC(=O)CNC4CC4)sc3cc2s1 | 16% | 0% | 18% | 14%
O=C(CN1CCN(CCO)CC1)Nc1nc2cc3nc(NC(=O)CN4CCN(CCO)CC4)sc3cc2s1 | 72% | 16% | 24% | 0%
CC1CCN(CC(=O)Nc2nc3cc4nc(NC(=O)CN5CCC(C)CC5)sc4cc3s2)CC1 | 100% | 70% | 20% | -26%
O=C(CN1CCC(c2ccccc2)CC1)Nc1nc2cc3nc(NC(=O)CN4CCC(c5ccccc5)CC4)sc3cc2s1 | 12% | 40% | 1% | -12%
O=C(CNC1CCCCCC1)Nc1nc2cc3nc(NC(=O)CNC4CCCCCC4)sc3cc2s1 | 59% | 6% | 0% | 1%
O=C(CNc1ccccc1)Nc1nc2cc3nc(NC(=O)CNc4ccccc4)sc3cc2s1 | 0% | 0% | 0% | -11%
CCN(CC)CC(=O)Nc1nc2c(s1)c(OC)cc1nc(NC(=O)CN(CC)CC)sc12 | 51% | 47% | 32% | 7%
CC(C)NCC(=O)Nc1nc2cc3nc(NC(=O)CNC(C)C)sc3cc2s1 | 11% | 9% | 28% | 7%
O=C(CN1CCNCC1)Nc1nc2cc3nc(NC(=O)CN4CCNCC4)sc3cc2s1 | 27% | 31% | 19% | -9%
O=C(CN1CCC(Cc2ccccc2)CC1)Nc1nc2cc3nc(NC(=O)CN4CCC(Cc5ccccc5)CC4)sc3cc2s1 | 13% | 15% | 9% | -16%
CCN(CC)CCCC(C)Nc1nc2cc3nc(NC(C)CCCN(CC)CC)sc3cc2s1 (stereo not drawn) | 0% | 0% | 0% | -17%
O=C(CN1CCN(c2ccc(Cl)cc2)CC1)Nc1nc2cc3nc(NC(=O)CN4CCN(c5ccc(Cl)cc5)CC4)sc3cc2s1 | 41% | 21% | 12% | 
CCN(CC)CC(=O)Nc1nc2c(s1)c(OC)c(Cl)c1nc(NC(=O)CN(CC)CC)sc12 | 8% | 38% | 17% | -11%
CCN(CC)CC(=O)Nc1nc2cc3nc(NC(=O)CN(CC)CC)sc3c(Cl)c2s1 | 100% | 94% | 8% | -46%
O=C(CN1CCN(c2cccc(C(F)(F)F)c2)CC1)Nc1nc2cc3nc(NC(=O)CN4CCN(c5cccc(C(F)(F)F)c5)CC4)sc3cc2s1 | 73% | 39% | 0% | 4%
O=C(CN1CCN(c2ccccc2)CC1)Nc1nc2cc3nc(NC(=O)CN4CCN(c5ccccc5)CC4)sc3cc2s1 | 56% | 40% | 0% | 1%
COc1cc2nc(N)sc2c2nc(N)sc12 | 35% | 34% | 43% | -29%
CN(CC(=O)Nc1nc2cc3nc(NC(=O)CN(C)C4CCCCCCC4)sc3cc2s1)C1CCCCCCC1 | 29% | 22% | 0% | -3%

SMILES | inhibition in vivo at 50 mg/kg [1] | inhibition in vivo at 50 mg/kg [2] | Inhibition [3] | Activity [4]
CN1CCN(CC(=O)Nc2nc3cc4nc(NC(=O)CN5CCN(C)CC5)sc4cc3s2)CC1 | 0% | 0% | 28% | -25%
CCN(CC)CC(=O)Nc1nc2cc3nc(NC(=O)CN4CCCCC4)sc3cc2s1 | 58% | 50% | 20% | -14%
CCN(CC)CC(=O)Nc1nc2cc3nc(NC(=O)CN(CC)CC)sc3c(N)c2s1 | 38% | 26% | 53% | -35%
CC1CCCCN1CC(=O)Nc1nc2cc3nc(NC(=O)CN4CCCCC4C)sc3cc2s1 (stereo not drawn) | 82% | 41% | 0% | 6%
O=C(CN1CCCC1)Nc1nc2cc3nc(NC(=O)CN4CCCC4)sc3cc2s1 | 21% | 18% | 17% | -21%
O=C(CNC1CCCC1)Nc1nc2cc3nc(NC(=O)CNC4CCCC4)sc3cc2s1 | 70% | 43% | 13% | 10%
O=C(CN1CCN(CC(F)(F)F)CC1)Nc1nc2cc3nc(NC(=O)CN4CCN(CC(F)(F)F)CC4)sc3cc2s1 | 10% | 0% | 25% | -13%
CCN(CC)CC(=O)N(C)c1nc2c(ccc3sc(N(C)C(=O)CN(CC)CC)nc32)s1 | 34% | 0% | 21% | 4%
CCOC(=O)C1CCCCN1CC(=O)Nc1nc2cc3nc(NC(=O)CN4CCCCC4C(=O)OCC)sc3cc2s1 (stereo not drawn) | 0% | 6% | 20% | -16%
CCN(CC)CC(=O)N(CC)c1nc2cc3nc(N(CC)C(=O)CN(CC)CC)sc3c(Br)c2s1 | 0% | 0% | 16% | -16%
O=C(CN1CCCCCC1)Nc1nc2cc3nc(NC(=O)CN4CCCCCC4)sc3cc2s1 | 27% | 26% | 0% | 
Cc1c2nc(N)sc2c(C(=O)[O-])c2sc(N)nc12.[Na+] | 0% | 7% | 22% | -15%
CC1CCC(NCC(=O)Nc2nc3cc4nc(NC(=O)CNC5CCC(C)C5)sc4cc3s2)C1 (stereo not drawn) | 30% | 11% | 11% | -7%
O=C(CN1CCC(N2CCCCC2)CC1)Nc1nc2cc3nc(NC(=O)CN4CCC(N5CCCCC5)CC4)sc3cc2s1 | 38% | 46% | 0% | -3%
CN(C)CC(=O)Nc1nc2cc3nc(NC(=O)CN(C)C)sc3cc2s1 | 81% | 1% | 8% | -37%
CN(CC(=O)Nc1nc2cc3nc(NC(=O)CN(C)C4CCCC4)sc3cc2s1)C1CCCC1 | 3% | 21% | 6% | -18%
Cl.Cl.O=C(CN1CCOCC1)Nc1nc2cc3nc(NC(=O)CN4CCOCC4)sc3cc2s1 | 21% | 18% | 17% | -21%
CCN(CC)CC(=O)Nc1nc2c(ccc3nc(NC(=O)CN(CC)CC)sc32)s1.Cl.Cl | 36% | 2% | 0% | -20%
CC1CN(CC(=O)Nc2nc3cc4nc(NC(=O)CN5CC(C)NCC5C)sc4cc3s2)C(C)CN1.Cl.Cl.Cl.Cl (stereo not drawn) | 0% | 0% | 0% | -6%
CCCN(CCC)CC(=O)Nc1nc2cc3nc(NC(=O)CN(CCC)CCC)sc3cc2s1.Cl.Cl | 47% | 29% | 46% | -11%
CCN(CC)CC(=O)Nc1nc2c(Cl)c3nc(NC(=O)CN(CC)CC)sc3c(C#N)c2s1.Cl.Cl | 100% | 80% | 19% | -35%
O=C(CN1CCN(Cc2ccccc2)CC1)Nc1nc2cc3nc(NC(=O)CN4CCN(Cc5ccccc5)CC4)sc3cc2s1 | 6% | 5% | 26% | -6%
